The source made the active and inactive calls. No cut-off for these calls is given here.
Test system: B16-F10
Assay: Effect on total cell surface glycosylation in mouse B16F10 cells assessed as inhibition of biotinylated GSL1-lectin binding at 102.4 uM after 3 days by flow cytometry
Type: cell-based
Details: b16-f10, 72 h
Outline: (§1)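 B16-F10 cells were exposed 3 days to 102.4 µM compound or DMSO. Staining used biotinylated lectins (AAL 5, PNA 5, GSL-I 1, LCA 1, PHA-L 1, PSA 1, SJA 1, WGA 1 µg/ml) in carbo-free blocking buffer with 1 mM CaCl and 1 mM MgCl for 45-60 min at 4 °C, then streptavidin-PE for 20 min at 4 °C. Flow cytometry read-out was MFI, mean ± SEM from two independent experiments.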

| SMILES | Activity |
| --- | --- |
| COC(=O)C1(OC(C)=O)O[C@@H]([C@H](OC(C)=O)[C@@H](COC(C)=O)OC(C)=O)[C@H](NC(C)=O)[C@@H](OC(C)=O)[C@H]1F (some centres undefined) | Non-Toxic |

Test system: B16-F10
Assay: Effect on total cell surface glycosylation in mouse B16F10 cells assessed as inhibition of biotinylated PSA-lectin binding at 102.4 uM after 3 days by flow cytometry
Type: cell-based
Details: b16-f10, 72 h
Outline: as §1

| SMILES | Activity |
| --- | --- |
| COC(=O)C1(OC(C)=O)O[C@@H]([C@H](OC(C)=O)[C@@H](COC(C)=O)OC(C)=O)[C@H](NC(C)=O)[C@@H](OC(C)=O)[C@H]1F (some centres undefined) | Non-Toxic |

Test system: B16-F10
Assay: Effect on total cell surface glycosylation in mouse B16F10 cells assessed as inhibition of biotinylated SJA-lectin binding at 102.4 uM after 3 days by flow cytometry
Type: cell-based
Details: b16-f10, 72 h
Outline: as §1

| SMILES | Activity |
| --- | --- |
| COC(=O)C1(OC(C)=O)O[C@@H]([C@H](OC(C)=O)[C@@H](COC(C)=O)OC(C)=O)[C@H](NC(C)=O)[C@@H](OC(C)=O)[C@H]1F (some centres undefined) | Non-Toxic |

Test system: B16-F10
Assay: Effect on total cell surface glycosylation in mouse B16F10 cells assessed as inhibition of biotinylated PHA-L lectin binding at 102.4 uM after 3 days by flow cytometry
Type: cell-based
Details: b16-f10, 72 h
Outline: as §1

| SMILES | Activity |
| --- | --- |
| COC(=O)C1(OC(C)=O)O[C@@H]([C@H](OC(C)=O)[C@@H](COC(C)=O)OC(C)=O)[C@H](NC(C)=O)[C@@H](OC(C)=O)[C@H]1F (some centres undefined) | Non-Toxic |

Test system: not listed separately
Assay: Inhibition of sialyltransferase in mouse B16F10 cells assessed as decrease in lectin binding after 3 days by biotinylated MAL2 lectin and streptavidin-PE based flow cytometry
Type: cell-based
Details: not given
Outline: (§2)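 Each cell line was incubated 3 days with increasing compound concentrations or equivalent DMSO. Cells were stained with biotinylated MALII (5 µg/ml) in carbo-free blocking buffer with 1 mM CaCl/MgCl for 45-60 min at 4 °C, washed in PBS/1% BSA/0.02% azide, then stained with streptavidin-PE for 20 min at 4 °C. For flow cytometry, MFI was normalized to control as % lectin binding.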

| EC50 [µM] | SMILES |
| --- | --- |
| 26.8 | COC(=O)C1(OC(C)=O)O[C@@H]([C@H](OC(C)=O)[C@@H](COC(C)=O)OC(C)=O)[C@H](NC(C)=O)[C@@H](OC(C)=O)[C@H]1F (some centres undefined) |

Test system: not listed separately
Assay: Inhibition of sialyltransferase in HEK293 cells assessed as decrease in lectin binding after 3 days by biotinylated MAL2 lectin and streptavidin-PE based flow cytometry
Type: cell-based, Homo sapiens
Details: not given
Outline: as §2

| EC50 [µM] | SMILES |
| --- | --- |
| 45.2 | COC(=O)C1(OC(C)=O)O[C@@H]([C@H](OC(C)=O)[C@@H](COC(C)=O)OC(C)=O)[C@H](NC(C)=O)[C@@H](OC(C)=O)[C@H]1F (some centres undefined) |

Test system: B16-F10
Assay: Effect on total cell surface glycosylation in mouse B16F10 cells assessed as inhibition of biotinylated WGA-lectin binding at 102.4 uM after 3 days by flow cytometry
Type: cell-based
Details: b16-f10, 72 h
Outline: as §1

| SMILES | Activity |
| --- | --- |
| COC(=O)C1(OC(C)=O)O[C@@H]([C@H](OC(C)=O)[C@@H](COC(C)=O)OC(C)=O)[C@H](NC(C)=O)[C@@H](OC(C)=O)[C@H]1F (some centres undefined) | Non-Toxic |

Test system: not listed separately
Assay: Inhibition of sialyltransferase in human HeLa cells assessed as decrease in lectin binding after 3 days by biotinylated MAL2 lectin and streptavidin-PE based flow cytometry
Type: cell-based
Details: not given
Outline: as §2

| EC50 [µM] | SMILES |
| --- | --- |
| 53 | COC(=O)C1(OC(C)=O)O[C@@H]([C@H](OC(C)=O)[C@@H](COC(C)=O)OC(C)=O)[C@H](NC(C)=O)[C@@H](OC(C)=O)[C@H]1F (some centres undefined) |

Test system: not listed separately
Assay: Inhibition of sialyltransferase in mouse 9464D cells assessed as decrease in lectin binding after 3 days by biotinylated MAL2 lectin and streptavidin-PE based flow cytometry
Type: cell-based
Details: not given
Outline: as §2

| EC50 [µM] | SMILES |
| --- | --- |
| > 102 | COC(=O)C1(OC(C)=O)O[C@@H]([C@H](OC(C)=O)[C@@H](COC(C)=O)OC(C)=O)[C@H](NC(C)=O)[C@@H](OC(C)=O)[C@H]1F (some centres undefined) |

Test system: B16-F10
Assay: Effect on total cell surface glycosylation in mouse B16F10 cells assessed as inhibition of biotinylated AAL-lectin binding at 102.4 uM after 3 days by flow cytometry
Type: cell-based
Details: b16-f10, 72 h
Outline: as §1

| SMILES | Activity |
| --- | --- |
| COC(=O)C1(OC(C)=O)O[C@@H]([C@H](OC(C)=O)[C@@H](COC(C)=O)OC(C)=O)[C@H](NC(C)=O)[C@@H](OC(C)=O)[C@H]1F (some centres undefined) | Non-Toxic |

Test system: B16-F10
Assay: Effect on total cell surface glycosylation in mouse B16F10 cells assessed as inhibition of biotinylated LCA-lectin binding at 102.4 uM after 3 days by flow cytometry
Type: cell-based
Details: b16-f10, 72 h
Outline: as §1

| SMILES | Activity |
| --- | --- |
| COC(=O)C1(OC(C)=O)O[C@@H]([C@H](OC(C)=O)[C@@H](COC(C)=O)OC(C)=O)[C@H](NC(C)=O)[C@@H](OC(C)=O)[C@H]1F (some centres undefined) | Non-Toxic |

Test system: B16-F10
Assay: Effect on total cell surface glycosylation in mouse B16F10 cells assessed as inhibition of biotinylated PNA lectin binding at 102.4 uM after 3 days by flow cytometry
Type: cell-based
Details: b16-f10, 72 h
Outline: as §1

| SMILES | Activity |
| --- | --- |
| COC(=O)C1(OC(C)=O)O[C@@H]([C@H](OC(C)=O)[C@@H](COC(C)=O)OC(C)=O)[C@H](NC(C)=O)[C@@H](OC(C)=O)[C@H]1F (some centres undefined) | Non-Toxic |

Test system: B16-F10
Assay: Cytotoxicity against mouse B16F10 cells assessed as reduction in metabolic activity at <51.2 uM after 3 days by MTT assay
Type: ADME, cell-based
Details: b16-f10, 72 h

| SMILES | Activity |
| --- | --- |
| COC(=O)C1(OC(C)=O)O[C@@H]([C@H](OC(C)=O)[C@@H](COC(C)=O)OC(C)=O)[C@H](NC(C)=O)[C@@H](OC(C)=O)[C@H]1F (some centres undefined) | Non-Toxic |

Test system: B16-F10
Assay: Inhibition of sialyltransferase in mouse B16-F10 cells assessed as recovery time for sialylation at 25.6 uM pretreated for 3 days followed by washing and re-seeding and measured after 6 days by biotinylated MAL2 lectin-based flow cytometry
Type: cell-based
Details: not given
Outline: (§3)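 B16-F10 cells were pretreated 3 days with 25.6 or 51.2 µM compound or DMSO, washed, reseeded, and sampled daily for 6 days. They were stained with biotinylated MALII (5 µg/ml, 45-60 min, 4 °C) plus streptavidin-PE. Flow cytometry MFI was normalized to control as % lectin binding.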

| SMILES | sialylation recovery time |
| --- | --- |
| COC(=O)C1(OC(C)=O)O[C@@H]([C@H](OC(C)=O)[C@@H](COC(C)=O)OC(C)=O)[C@H](NC(C)=O)[C@@H](OC(C)=O)[C@H]1F (some centres undefined) | Active |

Test system: B16-F10
Assay: Inhibition of sialyltransferase in mouse B16-F10 cells assessed as recovery time for sialylation at 51.2 uM pretreated for 3 days followed by washing and re-seeding and measured after 6 days by biotinylated MAL2 lectin-based flow cytometry
Type: cell-based
Details: not given
Outline: as §3

| SMILES | TIME [h] |
| --- | --- |
| COC(=O)C1(OC(C)=O)O[C@@H]([C@H](OC(C)=O)[C@@H](COC(C)=O)OC(C)=O)[C@H](NC(C)=O)[C@@H](OC(C)=O)[C@H]1F (some centres undefined) | 48 to 72 |

Test system: B16-F10
Assay: Cytotoxicity against mouse B16F10 cells assessed as reduction in metabolic activity at 204.8 uM after 3 days by MTT assay
Type: ADME, cell-based
Details: b16-f10, 72 h

| SMILES | Activity |
| --- | --- |
| COC(=O)C1(OC(C)=O)O[C@@H]([C@H](OC(C)=O)[C@@H](COC(C)=O)OC(C)=O)[C@H](NC(C)=O)[C@@H](OC(C)=O)[C@H]1F (some centres undefined) | Non-Toxic |

Test system: not listed separately
Assay: Inhibition of sialyltransferase in mouse EL4 cells assessed as decrease in lectin binding after 3 days by biotinylated MAL2 lectin and streptavidin-PE based flow cytometry
Type: cell-based
Details: not given
Outline: as §2

| EC50 [µM] | SMILES |
| --- | --- |
| > 102 | COC(=O)C1(OC(C)=O)O[C@@H]([C@H](OC(C)=O)[C@@H](COC(C)=O)OC(C)=O)[C@H](NC(C)=O)[C@@H](OC(C)=O)[C@H]1F (some centres undefined) |

Biological target: N-acylneuraminate cytidylyltransferase (Mus musculus, UniProt Q99KK2)
Assay: Prodrug activation in mouse B16F10 cells assessed as CMAS-mediated CMP-SiaFR levels at 51.2 uM after 1 to 24 hrs using fluorinated compounds by reverse-phase ion pairing chromatography/triple quadrupole mass spectrometric analysis
Type: cell-based
Details: not given
Outline: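 B16-F10 cells were incubated 1, 2, 4, 8 or 24 h with 51.2 µM fluorinated analogue or DMSO. Cells were washed with ammonium carbonate buffer (pH 7.4) and snap-frozen in liquid nitrogen. Extraction was twice for 3 min with cold 40% acetonitrile/40% methanol/20% water, followed by centrifugation for 3 min and vacuum drying.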

Sequence of N-acylneuraminate cytidylyltransferase (Q99KK2 whole entry): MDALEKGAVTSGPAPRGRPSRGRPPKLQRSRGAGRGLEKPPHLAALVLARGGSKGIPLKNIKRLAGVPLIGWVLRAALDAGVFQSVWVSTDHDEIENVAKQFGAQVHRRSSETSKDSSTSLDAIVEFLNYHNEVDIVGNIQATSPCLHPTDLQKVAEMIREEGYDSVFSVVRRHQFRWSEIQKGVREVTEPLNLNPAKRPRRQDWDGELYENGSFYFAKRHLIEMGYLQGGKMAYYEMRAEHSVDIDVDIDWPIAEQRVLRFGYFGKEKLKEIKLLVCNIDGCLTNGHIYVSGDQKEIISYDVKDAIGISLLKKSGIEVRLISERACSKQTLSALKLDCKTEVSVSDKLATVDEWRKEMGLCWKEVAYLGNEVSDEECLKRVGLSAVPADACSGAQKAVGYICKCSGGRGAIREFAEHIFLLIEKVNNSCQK

| Drug metabolism | SMILES |
| --- | --- |
| Metabolite_Detected | COC(=O)C1(OC(C)=O)O[C@@H]([C@H](OC(C)=O)[C@@H](COC(C)=O)OC(C)=O)[C@H](NC(C)=O)[C@@H](OC(C)=O)[C@H]1F (some centres undefined) |

Test system: not listed separately
Assay: Inhibition of sialyltransferase in human THP1 cells assessed as decrease in lectin binding after 3 days by biotinylated MAL2 lectin and streptavidin-PE based flow cytometry
Type: cell-based
Details: not given
Outline: as §2

| EC50 [µM] | SMILES |
| --- | --- |
| 8.5 | COC(=O)C1(OC(C)=O)O[C@@H]([C@H](OC(C)=O)[C@@H](COC(C)=O)OC(C)=O)[C@H](NC(C)=O)[C@@H](OC(C)=O)[C@H]1F (some centres undefined) |

From ChEMBL document CHEMBL4330094, “Potent Metabolic Sialylation Inhibitors Based on C-5-Modified Fluorinated Sialic Acids” (J Med Chem, 2019)
